Converted amounts (≈) assume the structure as drawn. Where two headings read alike, the source gives them in different places.
Legend:
NCI-H460 = experiment: MTT assay, cell viability after 72 h; assay type: cell-based, human; conditions: read-out: IC50 (at day 3)
Outline: (§1)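 Cells were kept in RPMI-1640 with 10% FBS at 37 °C and 5% CO₂, grown to confluency, seeded at 5,000–7,000 per well, and incubated 24 h. Medium was replaced with medium holding test compound, diluted from a 1% DMSO/water suspension, in six replicates each in triplicate. After 72 h, MTT in PBS was added for 4 h. Medium was then removed, formazan dissolved in DMSO, and OD read at 540 nm.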

NCI-H1975 = experiment: MTT assay, cell viability after 72 h; assay type: cell-based, human; conditions: read-out: IC50 (at day 3)
Outline: as §1

[1] = Water solubility from a filtered saturated solution, by weight; assay type: physicochemical; conditions: for solubility: thermodynamic from solid
HCC827 = experiment: MTT assay, cell viability after 72 h; assay type: cell-based, human; conditions: read-out: IC50 (at day 3)
Outline: as §1

NCI-H460 cell line = experiment: Annexin V; assay type: cell-based, human; conditions: H460 cells
Outline: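 NCI-H460 cells were seeded at 1×10^5 per well and left to adhere overnight. Test compound or cisplatin (40 µM) was diluted into medium from a 1% DMSO/water solution, and untreated controls got fresh medium, with 2 wells per treatment. After exposure, cells were washed twice in cold PBS and stained with FITC-Annexin V and PI in 1× binding buffer for 15 min at room temperature in the dark. Imaging used fluorescence microscopy at 10× and 20×.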

[2] = tested on: PARP and caspase-3 in NCI-H460 cells; experiment: Western blotting of apoptotic proteins caspase-3 and PARP; assay type: cell-based, human; conditions: 5 μM
Outline: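 Confluent NCI-H460 cells, seeded at 1×10^5 per well in RPMI-1640 with 10% FBS and 1% pen-strep, were serum-starved 24 h, then treated. Cells were lysed in ice-cold Tris pH 7.5/Triton X-100 buffer with protease/phosphatase inhibitors. Equal lysate amounts were run on 4–12% SDS-PAGE and moved to PVDF, then probed with PARP, caspase-3 and GAPDH antibodies (1:1,000, 4 °C overnight) and HRP anti-rabbit (1:5,000). Detection was by ECL, with GAPDH reprobe for normalization and cisplatin lysates as control.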

[3] = tested on: NSCLC cell lines NCI-H460, NCI-H1975, and HCC827; experiment: MTT assay, values stated for the whole panel of NSCLC cell lines; assay type: cell-based, human; conditions: for IC50: Homo sapiens, 72 h, read-out: IC50 values against the panel of cancer cell lines
Outline: as §1

[4] = treatment 6 h, IC23 and cisplatin at 40 μM

| SMILES | IC50 (NCI-H460; Homo sapiens, NCI-H460, 72 h) [µM] | IC50 (NCI-H1975; Homo sapiens, NCI-H1975, 72 h) [µM] | solubility ([1]; water) [µg/mL] | IC50 (HCC827; Homo sapiens, HCC827, 72 h) [µM] | IC50 [3] [µM] | also measured |
| --- | --- | --- | --- | --- | --- | --- |
| Cn1c(=O)c2c(ncn2Cc2ccc3ccccc3c2)n(C)c1=O [Compound 14, 1,3-dimethyl-7-(naphthalen-2-ylmethyl)xanthine] | 8 | 12 | 800 (≈ 2500 µM) | 28 | – | – |
| Clc1c(Cl)[n+](Cc2ccc3ccccc3c2)cn1Cc1ccc2ccccc2c1.[Br-] [IC23, 4,5-dichloro-1,3-bis (naphthalen-2-ylmethyl)imidazolium bromide] | 5 | 6 | < 100 | 8 | – | stage of apoptosis (Annexin V / PI) (NCI-H460 cell line; treatment 1 h, IC23 at 40 μM): early stage of apoptosis; stage of apoptosis (Annexin V / PI) (NCI-H460 cell line; treatment 3 h, IC23 at 40 μM): latestage apoptotic cells; stage of apoptosis (Annexin V / PI) (NCI-H460 cell line; [4]): end stage of apoptosis; PARP cleavage ([2]; H460 cell lysates, 12 h): presence of cleaved PARP; levels of procaspase-3 ([2]; H460 cell lysates, 12 h): substantial reduction; PARP-1 and procaspase-3 cleavage ([2]; H460 cells, 1 h): little PARP-1 and procaspase-3 cleavage |
| CCCCCn1c[n+](Cc2ccc3ccccc3c2)c(Cl)c1Cl.[Br-] [Compound 5, 4,5-dichloro-3-(naphthalen-2-ylmethyl)-1-pentylimidazolium bromide] | 10 | 12 | 3100 | 12 | 10 to 12 | – |
| Clc1c(Cl)[n+](Cc2ccccc2)cn1CCc1cccc2ccccc12 [Compound 19, 3-benzyl-4,5-dichloro-1-(2-(naphthalen-1-yl)ethyl)-imidazolium bromide] | 12 | 14 | – | > 30 | – | – |
| CCCCCCCCCCCCn1c[n+](Cc2ccc3ccccc3c2)c(Cl)c1Cl [Compound 9, 4,5-dichloro-1-dodecyl-3-(naphthalen-2-ylmethyl)-imidazolium bromide] | 5 | 4 | – | – | ≤ 10 | – |
| c1ccc2cc(Cn3c[n+](Cc4ccc5ccccc5c4)c4ccccc43)ccc2c1 [Compound 13, 1,3-bis(naphthalen-2-ylmethyl)benzimidazolium bromide] | 3 | 4 | – | 5 | – | – |
| CCCn1c[n+](Cc2ccc3ccccc3c2)c(Cl)c1Cl.[Br-] [Compound 2, 4,5-dichloro-3-(naphthalen-2-ylmethyl)-1-propylimidazolium bromide] | 19 | 22 | 5200 | > 30 | ≥ 19 | – |
| Clc1c(Cl)[n+](CCc2cccc3ccccc23)cn1CCc1cccc2ccccc12.[Br-] [Compound 17, 4,5-dichloro-1,3-bis(2-(naphthalen-1-yl)ethyl)-imidazolium bromide] | 8 | 8 | 400 | 11 | – | – |
| CC(C)n1c[n+](Cc2ccc3ccccc3c2)c(Cl)c1Cl.[Br-] [Compound 3, 4,5-dichloro-1-isopropyl-3-(naphthalen-2-ylmethyl)imidazolium bromide] | > 30 | 20 | 10800 | > 30 | ≥ 19 | – |
| Clc1c(Cl)[n+](Cc2ccc3ccccc3n2)cn1Cc1ccc2ccccc2c1.[Br-] [Compound 23, 4,5-dichloro-1-(naphthalen-2-ylmethyl)-3-(quinolin-2-ylmethyl)imidazolium bromide] | 10 | 5 | 900 | 9 | – | increase in aqueous solubility from IC23 ([1]; relative to IC23): ≥ 10 fold |
| CCCCCCCCCn1c[n+](Cc2ccc3ccccc3c2)c(Cl)c1Cl.[Br-] [Compound 8, 4,5-dichloro-3-(naphthalen-2-ylmethyl)-1-nonylimidazolium bromide] | 10 | 3 | 300 | 3 | ≤ 10 | – |
| [Br-].c1ccc2cc(Cn3cc[n+](Cc4ccc5ccccc5c4)c3)ccc2c1 [Compound 12, 1,3-bis(naphthalen-2-ylmethyl)imidazolium bromide] | 4 | 6 | – | 9 | – | stage of apoptosis (Annexin V / PI) (NCI-H460 cell line; [4]): early stages of apoptosis |
| Clc1c(Cl)[n+](Cc2ccc3ccccc3c2)cn1Cc1ccccc1 [Compound 11, 1-benzyl-4,5-dichloro-3-(naphthalen-2-ylmethyl)-imidazolium bromide] | 15 | 12 | – | 15 | 12 to 15 | – |
| CCn1c[n+](Cc2ccc3ccccc3c2)c(Cl)c1Cl.[Br-] [Compound 1, 4,5-dichloro-1-ethyl-3-(naphthalen-2-ylmethyl)-imidazolium bromide] | 26 | > 30 | 13500 | > 30 | ≥ 19 | – |
| N.N.[Cl][Pt][Cl] [cisplatin, reference compound] | – | – | – | – | – | IC50 (NCI-H460; NCI-H460, 72 h exposure, MTT): 3 µM; IC50 (NCI-H1975; NCI-H1975, 72 h exposure, MTT): 10 µM; stage of apoptosis (Annexin V / PI) (NCI-H460 cell line; [4]): early-stage apoptosis; IC50 (HCC827; HCC827, 72 h exposure, MTT): 4 µM; PARP-1 cleavage and amount of procaspase-3 ([2]; H460 cells, 36 h): both PARP-1 cleavage and a reduced amount of procaspase-3 |
| CCCCCCn1c[n+](Cc2ccc3ccccc3c2)c(Cl)c1Cl.[Br-] [Compound 6, 4,5-dichloro-1-hexyl-3-(naphthalen-2-ylmethyl)-imidazolium bromide] | 5 | 5 | 1400 | 8 | ≤ 10 | – |
| Clc1c(Cl)[n+](Cc2ccc3ccccc3c2)cn1CCc1ccc2ccccc2c1 [Compound 22, 4,5-dichloro-1-(2-(naphthalen-2-yl)ethyl)-3-(naphthalen-2-ylmethyl)-imidazolium bromide] | 4 | 7 | – | 9 | – | – |
| Cn1c(=O)c2c(n(C)c[n+]2Cc2ccc3ccccc3c2)n(C)c1=O.[I-] [Compound 15, 1,3,9-trimethyl-7-(naphthalen-2-ylmethyl)xanthinium iodide] | – | – | – | – | – | IC50 (NCI-H460; NCI-H460, 72 h exposure, MTT): > 30 µM; anti-tumor activity against the three cell lines ([3]; NCI-H460, NCI-H1975, HCC827, result in words): no observable anti-tumor activity; IC50 (NCI-H1975; NCI-H1975, 72 h exposure, MTT): > 30 µM; H2O solubility ([1]; water, saturated solution stirred for several hours, filtered): 2600 µg/mL; IC50 (HCC827; HCC827, 72 h exposure, MTT): > 30 µM |
| Clc1c(Cl)[n+](Cc2ccc3ccccc3c2)cn1CCc1cccc2ccccc12.[Br-] [Compound 18, 4,5-dichloro-1-(2-(naphthalen-1-yl)ethyl)-3-(naphthalen-2-ylmethyl)-imidazolium bromide] | 5 | 6 | 100 | 7 | – | water solubility compared to IC23 ([1]; result in words): did not show a significant increase |
| Clc1c(Cl)[n+](CCc2ccc3ccccc3c2)cn1CCc1ccc2ccccc2c1 [Compound 21, 4,5-Dichloro-1,3-bis(2-(naphthalen-2-yl)ethyl)-imidazolium bromide] | 8 | 8 | – | 8 | – | – |
| CCCCn1c[n+](Cc2ccc3ccccc3c2)c(Cl)c1Cl.[Br-] [Compound 4, 1-butyl-4,5-dichloro-3-(naphthalen-2-ylmethyl)-imidazolium bromide] | 13 | 10 | 5700 | 12 | – | – |
| CCCCCCCn1c[n+](Cc2ccc3ccccc3c2)c(Cl)c1Cl [Compound 7, 4,5-dichloro-1-heptyl-3-(naphthalen-2-ylmethyl)-imidazolium bromide] | 6 | 4 | – | 6 | ≤ 10 | – |
| Clc1ncn(CCc2ccc3ccccc3c2)c1Cl [Compound 20, 4,5-dichloro-1-(2-(naphthalen-2-yl)ethyl)-imidazole] | > 30 | > 30 | – | > 30 | – | – |
| Clc1ncn(CCc2cccc3ccccc23)c1Cl [Compound 16, 4,5-dichloro-1-(2-(naphthalen-1-yl)ethyl)-imidazole] | – | – | – | – | – | IC50 (NCI-H460; NCI-H460, 72 h exposure, MTT): > 30 µM; IC50 (NCI-H1975; NCI-H1975, 72 h exposure, MTT): > 30 µM; IC50 (HCC827; HCC827, 72 h exposure, MTT): > 30 µM |
| Clc1c(Cl)[n+](Cc2ccccc2)cn1Cc1ccccc1 [Compound 10, 1,3-dibenzyl-4,5-dichloroimidazolium bromide] | > 30 | > 30 | – | > 30 | – | – |

Source: article PMC4593509 (Medicinal chemistry research : an international journal for …, 2015)
